For 28 compounds, IC50, Activity and EC50 results are on record in ChEMBL document CHEMBL1800059, “Spiroindane based amides as potent and selective MC4R agonists for the treatment of obesity” (Bioorg Med Chem Lett, 2010).

pEC50, pIC50: −log10 of the molar value.

For experiment [1], the target named is T1, Melanocortin receptor 4 (Homo sapiens, UniProt P32245). Description: Displacement of [125I]-NDP-R-MSH from human MC4R expressed in CHO cells after 1.5 hrs by scintillation counting. The experiment is classed as cell-based. The essentials: (§1)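 Each value is the mean of at least three repeat measurements. Functional read-outs give EC50 with % maximal activation.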

The nature of experiment [2]: Agonist activity at human MC1bR expressed in CHO cells assessed as increase of alpha-MSH-stimulated cAMP release pretreated for 10 mins before alpha-MSH challenge measured after 40 mins relative to alpha-MSH. The experiment is classed as functional. In short, it runs like this: as §1
For experiment [3], the target named is T1, Melanocortin receptor 4. Description: Agonist activity at human MC4R expressed in CHO cells assessed as increase of alpha-MSH-stimulated cAMP release pretreated for 10 mins before alpha-MSH challenge measured after 40 mins. The format is functional, cell-based. In short, it runs like this: as §1
Experiment [4] deals with T1, Melanocortin receptor 4. Description: Agonist activity at human MC4R expressed in CHO cells assessed as increase of alpha-MSH-stimulated cAMP release pretreated for 10 mins before alpha-MSH challenge measured after 40 mins relative to alpha-MSH. The format is functional, cell-based. The essentials:
as §1

Experiment [5] is described as follows: Agonist activity at human MC1bR expressed in CHO cells assessed as increase of alpha-MSH-stimulated cAMP release pretreated for 10 mins before alpha-MSH challenge measured after 40 mins. The experiment is classed as functional, cell-based. In short, it runs like this:
as §1

T1 sequence (P32245 whole entry): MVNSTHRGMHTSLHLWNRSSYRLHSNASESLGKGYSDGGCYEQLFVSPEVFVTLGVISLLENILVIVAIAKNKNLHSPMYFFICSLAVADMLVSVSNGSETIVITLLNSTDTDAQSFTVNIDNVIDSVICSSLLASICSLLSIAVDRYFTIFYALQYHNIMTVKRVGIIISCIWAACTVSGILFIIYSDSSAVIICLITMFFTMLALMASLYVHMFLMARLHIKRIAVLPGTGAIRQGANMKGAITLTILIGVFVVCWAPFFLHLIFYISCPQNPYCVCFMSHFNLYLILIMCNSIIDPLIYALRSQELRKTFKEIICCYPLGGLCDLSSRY

Regarding `Cc1cc2c(cc1Cl)C1(CCN(C(=O)[C@@H]3CN(C(C)(C)C)C[C@H]3c3ccc(F)cc3F)CC1)C[C@@H]2C(C)(C)C(=O)NCCO`, the pIC50 at Melanocortin receptor 4 [1] is 8.59. The Activity in experiment [2] came out at 56%; on Melanocortin receptor 4 [4], 100%. Moreover, the values for the pEC50 (at Melanocortin receptor 4 [3]; in experiment [5]) were 8.89 and 7.08, respectively.
Compound `Cc1cc2c(cc1Cl)C1(CCN(C(=O)[C@@H]3CN(C(C)(C)C)C[C@H]3c3ccc(F)cc3F)CC1)C[C@@H]2C(C)(C)C(=O)N1CCC(F)(F)C1` had a pIC50 on Melanocortin receptor 4 [1] of 8.70. The Activity in experiment [2] amounted to 54%; on Melanocortin receptor 4 [4], 96%. Also, the values for the pEC50 (on Melanocortin receptor 4 [3]; in experiment [5]) were 8.42 and 6.55, respectively.
Taken in the same sequence, the figures for `Cc1cc2c(cc1Cl)C1(CCN(C(=O)[C@@H]3CN(C(C)(C)C)C[C@H]3c3ccc(F)cc3F)CC1)C[C@@H]2C(C)(C)C(=O)N1CCOCC1` were 9.07, 66%, 94%, 9.42 and 7.08.
Taken in the same sequence, the figures for `CCN(C)C(=O)C(C)(C)[C@H]1CC2(CCN(C(=O)[C@@H]3CN(C(C)(C)C)C[C@H]3c3ccc(F)cc3F)CC2)c2cc(Cl)c(C)cc21` were 8.68, 69%, 103%, 8.80 and 6.45.
Taken in the same sequence, the figures for `CCNC(=O)C(C)(C)[C@@H]1CC2(CCN(C(=O)[C@@H]3CN(C(C)(C)C)C[C@H]3c3ccc(F)cc3F)CC2)c2cc(Cl)c(C)cc21` were 7.28, 26%, 96%, 7.49 and 5.85.
`CNC(=O)C(C)(C)[C@H]1CC2(CCN(C(=O)[C@@H]3CN(C(C)(C)C)C[C@H]3c3ccc(F)cc3F)CC2)c2cc(Cl)c(C)cc21`: the pIC50 on Melanocortin receptor 4 [1] is 8.59. The results for the Activity (in experiment [2]; on Melanocortin receptor 4 [4]) were 60% and 94%, respectively. Also, the pEC50 at Melanocortin receptor 4 [3] is 9.04; in experiment [5] it was 6.49.
For `Cc1cc2c(cc1Cl)C1(CCN(C(=O)[C@@H]3CN(C(C)(C)C)C[C@H]3c3ccc(F)cc3F)CC1)C[C@H]2C(C)(C)C(=O)N(C)C`, the pIC50 on Melanocortin receptor 4 [1] was 7.23. In addition, the figures for the Activity (in experiment [2]; on Melanocortin receptor 4 [4]) were 17% and 80%, respectively. Also, the pEC50 at Melanocortin receptor 4 [3] is 7.28; in experiment [5], 5.30.
Taken in the same sequence, the figures for `Cc1cc2c(cc1Cl)C1(CCN(C(=O)[C@@H]3CN(C(C)(C)C)C[C@H]3c3ccc(F)cc3F)CC1)C[C@H]2C(C)(C)C(=O)NC1CC1` were 7.26, 20%, 95%, 7.55 and 5.95.
`CC(=O)N(C)C(C)(C)[C@H]1CC2(CCN(C(=O)[C@@H]3CN(C(C)(C)C)C[C@H]3c3ccc(F)cc3F)CC2)c2cc(Cl)c(C)cc21`: the pIC50 at Melanocortin receptor 4 [1] was 8.60. Besides, the Activity in experiment [2] was 41%; at Melanocortin receptor 4 [4], 83%. Besides, the pEC50 is 8.37 on Melanocortin receptor 4 [3] and 6.57 in experiment [5].
Compound `Cc1cc2c(cc1Cl)C1(CCN(C(=O)[C@@H]3CN(C(C)(C)C)C[C@H]3c3ccc(F)cc3F)CC1)C[C@@H]2C(C)(C)C(=O)N1CC[C@@H](F)C1` gave a pIC50 at Melanocortin receptor 4 [1] of 8.80. The Activity in experiment [2] is 69%; at Melanocortin receptor 4 [4] it was 87%. Further, the pEC50 is 8.96 on Melanocortin receptor 4 [3] and 6.91 in experiment [5].
Taken in the same sequence, the figures for `Cc1cc2c(cc1Cl)C1(CCN(C(=O)[C@@H]3CN(C(C)(C)C)C[C@H]3c3ccc(F)cc3F)CC1)C[C@@H]2C(C)(C)C(=O)N1CCCC1` were 8.74, 60%, 73%, 9.00 and 6.65.
In the same order, the values of `Cc1cc2c(cc1Cl)C1(CCN(C(=O)[C@@H]3CN(C(C)(C)C)C[C@H]3c3ccc(F)cc3F)CC1)C[C@@H]2C(C)(C)C(=O)NCCF` are 8.59, 48%, 84%, 8.96 and 6.59.
In the same order, the values of `CO[C@@H]1CCN(C(=O)C(C)(C)[C@H]2CC3(CCN(C(=O)[C@@H]4CN(C(C)(C)C)C[C@H]4c4ccc(F)cc4F)CC3)c3cc(Cl)c(C)cc32)C1` are 8.85, 67%, 111%, 9.16 and 6.99.
On Melanocortin receptor 4 [1], `CCN(CC)C(=O)C(C)(C)[C@H]1CC2(CCN(C(=O)[C@@H]3CN(C(C)(C)C)C[C@H]3c3ccc(F)cc3F)CC2)c2cc(Cl)c(C)cc21` showed a pIC50 of 8.59. In addition, the figures for the Activity (in experiment [2]; at Melanocortin receptor 4 [4]) were 67% and 81%, respectively. In addition, the pEC50 at Melanocortin receptor 4 [3] is 8.77; in experiment [5] it was 6.77.
On Melanocortin receptor 4 [1], `Cc1cc2c(cc1Cl)C1(CCN(C(=O)[C@@H]3CN(C(C)(C)C)C[C@H]3c3ccc(F)cc3F)CC1)C[C@@H]2C(C)(C)C(=O)N1CCC1` showed a pIC50 of 8.96. Further, the Activity turned out to be 72% in experiment [2] and 88% at Melanocortin receptor 4 [4]. Besides, the values for the pEC50 (on Melanocortin receptor 4 [3]; in experiment [5]) were 9.23 and 6.62, respectively.
Regarding `Cc1cc2c(cc1Cl)C1(CCN(C(=O)[C@@H]3CN(C(C)(C)C)C[C@H]3c3ccc(F)cc3F)CC1)C[C@@H]2C(C)(C)C(=O)N1C[C@@H]2C[C@H]1CO2`, the pIC50 on Melanocortin receptor 4 [1] was 8.80. Besides, the Activity in experiment [2] turned out to be 72%; at Melanocortin receptor 4 [4], 96%. Also, the pEC50 was 9.12 on Melanocortin receptor 4 [3] and 7.16 in experiment [5].
As for `Cc1cc2c(cc1Cl)C1(CCN(C(=O)[C@@H]3CN(C(C)(C)C)C[C@H]3c3ccc(F)cc3F)CC1)C[C@@H]2C(C)(C)C(=O)NC1CC1`, the pIC50 at Melanocortin receptor 4 [1] is 8.66. Further, the Activity in experiment [2] was determined as 50%; on Melanocortin receptor 4 [4], 95%. Besides, the figures for the pEC50 (at Melanocortin receptor 4 [3]; in experiment [5]) were 9.10 and 6.61, respectively.
In turn, `Cc1cc2c(cc1Cl)C1(CCN(C(=O)[C@@H]3CN(C(C)(C)C)C[C@H]3c3ccc(F)cc3F)CC1)C[C@@H]2C(C)(C)C(=O)NC(C)(C)C` had a pIC50 on Melanocortin receptor 4 [1] of 7.92. Besides, the figures for the Activity (in experiment [2]; at Melanocortin receptor 4 [4]) were 47% and 76%, respectively. Besides, the pEC50 was 8.00 at Melanocortin receptor 4 [3] and 5.99 in experiment [5].
Taken in the same sequence, the figures for `Cc1cc2c(cc1Cl)C1(CCN(C(=O)[C@@H]3CN(C(C)(C)C)C[C@H]3c3ccc(F)cc3F)CC1)C[C@@H]2C(C)(C)C(=O)NC(C)(C)CO` were 8.41, 53%, 89%, 8.72 and 6.66.
`Cc1cc2c(cc1Cl)C1(CCN(C(=O)[C@@H]3CN(C(C)(C)C)C[C@H]3c3ccc(F)cc3F)CC1)C[C@@H]2C(C)(C)C(=O)N1CC[C@@H](O)C1` gave a pIC50 at Melanocortin receptor 4 [1] of 9.28. In addition, the Activity in experiment [2] turned out to be 71%; at Melanocortin receptor 4 [4] it was 98%. Moreover, the pEC50 on Melanocortin receptor 4 [3] was 9.60; in experiment [5], 7.48.
For the compound `Cc1cc2c(cc1Cl)C1(CCN(C(=O)[C@@H]3CN(C(C)(C)C)C[C@H]3c3ccc(F)cc3F)CC1)C[C@@H]2C(C)(C)C(=O)NC1CCOCC1`, the pIC50 on Melanocortin receptor 4 [1] is 8.60. Moreover, the Activity turned out to be 74% in experiment [2] and 92% on Melanocortin receptor 4 [4]. The pEC50 was 8.64 at Melanocortin receptor 4 [3] and 6.59 in experiment [5].
`Cc1cc2c(cc1Cl)C1(CCN(C(=O)[C@@H]3CN(C(C)(C)C)C[C@H]3c3ccc(F)cc3F)CC1)C[C@@H]2C(C)(C)C(=O)N1CC[C@H](F)C1` had a pIC50 on Melanocortin receptor 4 [1] of 8.85. In addition, the Activity in experiment [2] came to 68%; at Melanocortin receptor 4 [4], 106%. The pEC50 on Melanocortin receptor 4 [3] was 9.01; in experiment [5], 6.69.
Compound `Cc1cc2c(cc1Cl)C1(CCN(C(=O)[C@@H]3CN(C(C)(C)C)C[C@H]3c3ccc(F)cc3F)CC1)C[C@H]2C(C)(C)C(=O)NCC(F)(F)F` had a pIC50 at Melanocortin receptor 4 [1] of 7.03. The Activity in experiment [2] was 5%; on Melanocortin receptor 4 [4], 78%. The pEC50 on Melanocortin receptor 4 [3] is 6.51.
The compound `Cc1cc2c(cc1Cl)C1(CCN(C(=O)[C@@H]3CN(C(C)(C)C)C[C@H]3c3ccc(F)cc3F)CC1)C[C@@H]2C(C)(C)C(=O)N1CC[C@H](O)C1` gave a pIC50 on Melanocortin receptor 4 [1] of 9.05. Also, the results for the Activity (in experiment [2]; at Melanocortin receptor 4 [4]) were 93% and 88%, respectively. The pEC50 on Melanocortin receptor 4 [3] is 9.43; in experiment [5] it was 7.54.
On Melanocortin receptor 4 [1], `CCNC(=O)C(C)(C)[C@H]1CC2(CCN(C(=O)[C@@H]3CN(C(C)(C)C)C[C@H]3c3ccc(F)cc3F)CC2)c2cc(Cl)c(C)cc21` had a pIC50 of 8.51. The values for the Activity (in experiment [2]; on Melanocortin receptor 4 [4]) were 50% and 100%, respectively. The pEC50 was 8.85 on Melanocortin receptor 4 [3] and 6.53 in experiment [5].
Take `Cc1cc2c(cc1Cl)C1(CCN(C(=O)[C@@H]3CN(C(C)(C)C)C[C@H]3c3ccc(F)cc3F)CC1)C[C@@H]2C(C)(C)C(=O)NCC(C)C`: the pIC50 on Melanocortin receptor 4 [1] was 8.18. Also, the Activity in experiment [2] came to 45%; at Melanocortin receptor 4 [4], 92%. Further, the pEC50 is 7.57 on Melanocortin receptor 4 [3] and 5.69 in experiment [5].
In the same order, the values of `CO[C@H]1CCN(C(=O)C(C)(C)[C@H]2CC3(CCN(C(=O)[C@@H]4CN(C(C)(C)C)C[C@H]4c4ccc(F)cc4F)CC3)c3cc(Cl)c(C)cc32)C1` are 8.64, 71%, 112%, 8.92 and 6.99.
In the same order, the values of `Cc1cc2c(cc1Cl)C1(CCN(C(=O)[C@@H]3CN(C(C)(C)C)C[C@H]3c3ccc(F)cc3F)CC1)C[C@@H]2C(C)(C)C(=O)NC(C)C` are 8.23, 45%, 92%, 8.54 and 6.36.
